# Results collected from several papers.
# Target: Cyclin-dependent kinase 9 (CDK9, Homo sapiens, UniProt P50750)
SMILES,test,setting,remaining binding [%]
CN(C)c1nccc(-c2cnc3ncccn23)n1,binding,1 µM,100
O=C(O)[C@H]1[C@H](Cn2nnc3ccccc3c2=O)CC[C@@H]1C(=O)c1ccc(OCCC2CCOCC2)cc1,"cell-free assay, competition with immobilised ligand",1 µM,72
CN(CCCC(F)(F)F)c1nccc(-c2cnn3ncccc23)n1,binding,1 µM,100
Nc1ncc2c(n1)-c1c([nH]c3ccc(C#CC4CC4)cc13)CCCC2,"binding, competition with immobilised ligand",1 µM,91
COc1ccc2c(O[C@@H]3C[C@H]4C(=O)N[C@]5(C(=O)O)CC5/C=C\CCCCC[C@H](NC(=O)OC5CCCC5)C(=O)N4C3)cc(-c3csc(NC(=O)C(C)C)n3)nc2c1C (stereo partly drawn),"cell-free assay, competition with immobilised ligand",1 µM,83
c1cncc(-c2cccc(Nc3nccc(NC4CCCCC4)n3)c2)c1,"binding, competition with immobilised ligand",10 µM,63
FC(F)(F)Oc1cccc(-c2cnc3ccc(-c4ccncc4)nn23)c1,"cell-free assay, competition with immobilised ligand",5 µM,89
CNC(=O)[C@@H]1CC[C@@H](n2c(-c3ccc4cnccc4c3)nc3ccc(C(=O)NCc4cccc(C(N)=O)c4)cc32)C1,"binding, competition with immobilised ligand",1 µM,100
CN(C)c1ncc(F)c(-c2cnn3ncccc23)n1,binding,1 µM,100
CO[C@H]1CC[C@H](CNc2ccc(S(=O)(=O)NC(=O)c3ccc(N4CCN(CC5=C(c6ccc(Cl)cc6)CC(C)(C)CC5)CC4)cc3Oc3cnc4[nH]ccc4c3)cc2[N+](=O)[O-])CC1,"cell-free assay, competition with immobilised ligand",1 µM,91
O=C(NCC1CCOCC1)c1n[nH]cc1NC(=O)c1c(F)cccc1F,"binding, competition with immobilised ligand",1 µM,83
O=C(NCCCN1CCOCC1)c1ccc(Nc2nccc(-c3cc4ccccc4s3)n2)cc1,"binding, competition with immobilised ligand",1 µM,52
C[C@@H]1CN(c2ccc3ncc(-c4ccc5[nH]nc(C6CC6)c5c4)n3n2)C[C@H](C)O1,"binding, competition with immobilised ligand",0.5 µM,78
Cc1cnc(Nc2ccc(C(=O)N3CCC(N4CCCC4)CC3)cc2)nc1-c1cc2ccccc2s1,"binding, competition with immobilised ligand",1 µM,82
CCC(=O)N[C@H]1CC[C@@H](C(=O)N(C)c2ccc(-c3nc4ccccc4o3)cc2)C1,"cell-free assay, competition with immobilised ligand",1 µM,95
